Screening results (PubChem)
TRPC4 potent: allosteric potentiators of mouse TRPC4 channel; HEK293 TRPC4beta/mu-opioid, DAMGO EC20, Fluo-4 Ca2+ flux; hits give high values; hit rate 0.42% among 310,000; Q9QUQ5; B-score at 10 µM; AID 2227;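 active means B-score of calcium response area above 5 SD of library B-scores, with initial fluorescence ratio within 5 SD of library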;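 further: B-score of integrated fluorescence ratio over time as area under calcium response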
TRPC4 block: inhibitors of mouse TRPC4 channel | hit rate 0.39% among 300,000 | AID 2247 | B-score at 10 µM | HEK293 TRPC4beta/mu-opioid, DAMGO-evoked Fluo4 calcium flux; hits give low values | Q9QUQ5;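 active means B-score over 3 SD under the library average, no early fluorescence shift, positive overall ratio signal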
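material = TRPC4beta/mu-opioid receptor HEK293 cell line | probe or stimulus = sequential submaximal and maximal DAMGO stimulation | compound dosing = one concentration per compound | measured by = Fluo4 Ca2+ flux fluorescence | evaluation = integrated fluorescence ratio relative to baseline, converted to per-well B score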
TRPC6 activator: activates the mouse TRPC6 cation channel | Q61143 | HEK293-TRPC6 membrane potential dye fluorescence; hits give high values | B-score at 10 µM | hit rate 0.13% among 310,000 | AID 2550;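 active means B-score of the integrated fluorescence ratio above library mean plus 3 SD, and starting fluorescence ratio within library mean plus 5 SD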;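 further: higher score means more depolarization so channel activation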
Target sequence (Q61143 whole entry, looked up): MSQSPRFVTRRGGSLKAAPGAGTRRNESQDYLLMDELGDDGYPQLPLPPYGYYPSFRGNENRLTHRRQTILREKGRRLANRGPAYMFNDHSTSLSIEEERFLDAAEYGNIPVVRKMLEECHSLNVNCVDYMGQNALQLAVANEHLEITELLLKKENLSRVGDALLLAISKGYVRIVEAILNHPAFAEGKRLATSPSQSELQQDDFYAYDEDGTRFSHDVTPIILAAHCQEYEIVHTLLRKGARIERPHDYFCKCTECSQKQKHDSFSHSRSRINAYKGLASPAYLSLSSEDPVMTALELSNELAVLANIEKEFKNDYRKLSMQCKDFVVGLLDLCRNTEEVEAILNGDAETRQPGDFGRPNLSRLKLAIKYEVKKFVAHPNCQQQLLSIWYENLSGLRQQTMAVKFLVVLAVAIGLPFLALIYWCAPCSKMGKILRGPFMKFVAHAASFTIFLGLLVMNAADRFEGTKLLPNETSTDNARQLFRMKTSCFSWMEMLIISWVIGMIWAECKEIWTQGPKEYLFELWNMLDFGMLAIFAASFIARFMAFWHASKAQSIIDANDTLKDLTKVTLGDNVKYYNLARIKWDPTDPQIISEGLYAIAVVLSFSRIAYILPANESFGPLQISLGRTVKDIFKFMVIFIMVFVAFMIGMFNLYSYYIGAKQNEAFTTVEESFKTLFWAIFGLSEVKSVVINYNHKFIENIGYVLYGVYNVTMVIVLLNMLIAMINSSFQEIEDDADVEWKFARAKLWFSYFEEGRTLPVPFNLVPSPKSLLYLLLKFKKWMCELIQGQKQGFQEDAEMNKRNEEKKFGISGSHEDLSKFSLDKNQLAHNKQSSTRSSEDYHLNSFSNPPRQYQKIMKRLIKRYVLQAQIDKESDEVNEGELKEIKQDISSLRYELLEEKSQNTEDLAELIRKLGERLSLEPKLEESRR
TRPC6 inhibitor: mouse TRPC6 channel inhibition | HEK293-TRPC6, membrane potential dye, ACh-evoked depolarization; hits give low values | B-score at 10 µM | hit rate 1.1% among 310,000 | AID 2553;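 active means B-score under library mean minus 3 SD, initial fluorescence not abnormally high, positive integrated signal ratio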;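 further: B-score derived from integrated fluorescence ratio over the kinetic read; more negative B-score means stronger inhibition of depolarization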
TRPC4 act: activators of mouse TRPC4 channel. Q9QUQ5. HEK293 TRPC4beta/mu-opioid, Fluo4 calcium fluorescence; hits give high values. B-score at 10 µM. hit rate 0.49% among 310,000. AID 2237;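 active means B-score above 5 SD of library B-scores, and initial fluorescence ratio not above library mean plus 5 SD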;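 further: positive B-score marks a calcium rise read as TRPC4 activation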
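Assay system: HEK293 cells stably co-expressing mouse TRPC4beta and mu-opioid receptor / Timing: Fluo4 dye loading 45 min at room temperature, 110 s recording / Signal: Fluo4 calcium-sensitive dye fluorescence, kinetic, 1 Hz baseline / Read-out: integrated baseline-normalised fluorescence ratio, converted to per-well B score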
TRPC4 spec 2: second selectivity test of TRPC6 inhibitors: effect on mouse TRPC4; shares compounds with TRPC6 inhibitor; HEK293 TRPC4/MOR, membrane potential dye fluorescence; channel activated by saturating DAMGO dose; inhibition, % at 10 µM; hit rate 42% among 920; AID 2776;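 active means compounds whose fluorescence signal differed from control wells by over 3 SD, either direction, in both duplicate plates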
TRPC4 spec: tests whether TRPC6 inhibitors also affect mouse TRPC4; HEK293 TRPC4/mu-opioid, membrane potential fluorescence; AID 2777; hit rate 61% among 920; shares compounds with TRPC6 inhibitor; activity change, negative = inhibition, % at 10 µM;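 active means rise or fall in signal beyond 3 SD of buffer-only wells in both replicate plates, either sign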;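 further: integrated kinetic ratio of fluorescence range over baseline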
HEK293 MPD ctr 2-1: parental HEK293 nonspecific activity of TRPC6 inhibitors, second screen. shares compounds with TRPC6 inhibitor. parental HEK293 membrane potential dye fluorescence; maximal acetylcholine challenge after compound addition. signal change vs control, % at 10 µM. hit rate 31% among 920. AID 2779;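 active means membrane potential signal moving either way by over 3 SD of the maximum-effect control, in both duplicate plates, meaning non-specific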
HEK293 MPD ctr-1: parental HEK293 nonspecific activity of TRPC6 inhibitors; shares compounds with TRPC6 inhibitor; AID 2780; parental HEK293 membrane potential dye fluorescence; membrane potential signal change, % at 10 µM; hit rate 60% among 920;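 active means membrane potential signal shifting up or down by more than 3 SD of buffer-only wells, on both duplicate plates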
HEK293 MPD ctr-2: counter-screen for TRPC6 modulators: effect in parental HEK293 cells. shares compounds with TRPC6 inhibitor. membrane potential dye fluorescence. membrane potential signal change, % at 10 µM. hit rate 51% among 2,400. AID 488924;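 active means membrane potential signal moves up or down beyond 5 SD from buffer-only wells, on both duplicate plates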
HEK293 MPD ctr 2-2: second counter-screen for TRPC6 modulators: effect in parental HEK293 cells; membrane potential dye fluorescence; after compound, maximal acetylcholine stimulation; shares compounds with TRPC6 inhibitor; AID 488926; hit rate 14% among 2,400; inhibition, % at 10 µM;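 active means membrane potential signal drops by more than 5 SD from the mean control signal, in both duplicate plates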;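 further: plate controls were acetylcholine ECmax control wells for no effect and buffer only wells for full effect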
TRPC4/MOR mod: tests whether TRPC6 modulators also affect mouse TRPC4; shares compounds with TRPC6 inhibitor; HEK293 TRPC4/mu-opioid, membrane potential fluorescence; AID 488927; percent change from control (negative = decrease, positive = increase), % at 10 µM; hit rate 69% among 2,400;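 active means membrane potential signal moved up or down beyond 5 SD of buffer control wells, in both duplicate plates, actives on both sides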;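 further: plate controls were assay buffer wells for no effect and DAMGO maximal-effect wells for full effect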
TRPC4/MOR inh 2: second check of whether TRPC6 modulators also affect mouse TRPC4; shares compounds with TRPC6 inhibitor; HEK293 TRPC4/mu-opioid, membrane potential dye fluorescence; stimulated with maximal-effect DAMGO; inhibition, % at 10 µM; hit rate 55% among 2,400;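 active means drop in membrane potential signal beyond 5 SD of the control wells in both duplicate plates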;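 further: TRPC4 counter screen for TRPC6 hits run under conditions tuned for TRPC6 not TRPC4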
TRPC6 inh conf: mouse TRPC6 inhibitor confirmation | shares compounds with TRPC6 inhibitor | HEK293-TRPC6, membrane potential dye, ACh-evoked depolarization | inhibition, % at 10 µM | hit rate 43% among 3,300 | AID 488960;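 active means fluorescence ratio falls more than 5 SD below the full-stimulation control mean, in both duplicate runs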;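 further: integrated fluorescence ratio of peak minus minimum over baseline after agonist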
TRPC6 act confirm: mouse TRPC6 activator confirmation; HEK293-TRPC6 membrane potential dye fluorescence, FDSS; AID 488961; shares compounds with TRPC6 inhibitor; hit rate 11% among 2,800; activation, % at 10 µM;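 active means ratio signal rise beyond 5 SD above unstimulated control wells' mean, seen in both duplicate runs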;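 further: plate controls were buffer EC0 wells for no effect and acetylcholine ECmax response for full effect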
An asterisk follows results filed as active; i = inactive; nt = not tested or not shown. An excerpt weighted towards active compounds, which were near 2.3% of everything screened.

SMILES | TRPC4 potent | TRPC4 block | TRPC6 activator | TRPC6 inhibitor | TRPC4 act | HEK293 MPD ctr-2 | HEK293 MPD ctr 2-2 | TRPC4/MOR mod | TRPC4/MOR inh 2 | TRPC6 inh conf | TRPC6 act confirm | others
O=C(c1cccc([N+](=O)[O-])c1)N1CC2C3C=CC(C3)C2C1 (stereo not drawn) | i | i | i | i | i | nt | nt | nt | nt | nt | nt
COCCSc1nc2sc3c(c2c(=O)n1-c1ccccc1)CCN(C)C3 | i | i | i | -7.5* | i | -108%* | i | -22%* | i | i | i
COCCOC(=O)c1nccnc1C(=O)Nc1ccc(S(=O)(=O)N2CCOCC2)cc1 | i | i | i | -6.2* | i | i | i | i | i | i | i
O=C(CSc1ncccn1)N1CCN(C(c2ccccc2)c2ccccc2)CC1 | i | i | i | -7.9* | i | nt | nt | nt | nt | 76%* | nt | TRPC4 spec 2=i;TRPC4 spec=1.9%*;HEK293 MPD ctr 2-1=i;HEK293 MPD ctr-1=1.4%*
CN(C)CCCNc1c2ccccc2nc2ccccc12 | i | -6* | i | -11* | i | -268%* | 177%* | -44%* | 78%* | 88%* | i
CC1Cc2ccccc2N1C(=O)CN1CCCCC1 (stereo not drawn) | i | i | i | i | i | nt | nt | nt | nt | nt | nt
O=C(Nc1ccc(S(=O)(=O)N2CCOCC2)cc1)C1CCN(S(=O)(=O)c2ccccc2)CC1 | i | i | i | i | i | nt | nt | nt | nt | nt | nt
COc1ccccc1/C=C/C=N/N1CCN(Cc2ccccc2)CC1 | i | i | i | i | i | nt | nt | nt | nt | nt | nt
COc1cccc(COC(=O)C2CC(=O)N(Cc3ccco3)C2)c1OC (stereo not drawn) | i | i | i | i | i | nt | nt | nt | nt | nt | nt
CCOC(=O)c1c(CSc2cccs2)n(C)c2cc(Br)c(O)c(CN(C)C)c12 | i | i | i | -6.4* | i | i | i | i | 72%* | 54%* | i
Cc1cccn2c(=O)c3cc(C(=O)NCc4ccco4)c(=N)n(C4CCCCC4)c3nc12 | i | i | i | -6.8* | i | -160%* | i | -38%* | 34%* | i | i
COc1ccc(C(=O)NNC2=Nc3cccc4cccc2c34)cc1 | i | i | i | i | i | nt | nt | nt | nt | nt | nt
O=C(CCCc1ccccc1)NCc1ccccc1Cl | i | i | i | i | i | nt | nt | nt | nt | nt | nt
COc1cc(C2C(C#N)=C(N)OC3=C2C(=O)CCC3)c([N+](=O)[O-])cc1OC (stereo not drawn) | i | i | i | i | i | nt | nt | nt | nt | nt | nt
Cn1c(=O)c(C#N)c(-c2ccc(F)cc2)c2cc(C(=O)c3cc(Cl)cc(Cl)c3O)cnc21 | i | i | i | -9.4* | i | nt | nt | nt | nt | 76%* | i | TRPC4 spec 2=44%*;TRPC4 spec=-13%*;HEK293 MPD ctr 2-1=i;HEK293 MPD ctr-1=-158%*
Cc1cc2nc(N3CCN(C(=O)c4cccs4)CC3)sc2cc1C | i | i | i | i | i | nt | nt | nt | nt | nt | nt
COC(=O)c1cccc(CSC(=S)N2CCCC2)c1 | i | i | 13* | i | i | i | i | i | i | nt | 130%*
CCOC(=O)c1ccc(NC(=O)CC2COc3ccccc3O2)cc1 (stereo not drawn) | i | i | i | -7.4* | i | nt | nt | nt | nt | i | i | TRPC4 spec 2=i;TRPC4 spec=i;HEK293 MPD ctr 2-1=i;HEK293 MPD ctr-1=i
Cc1cc(/C=C2\NC(=S)N(C)C2=O)ccc1N1CCCC1 | i | i | 34* | i | 49* | i | i | 132%* | i | i | 33%*
CC(=O)Nc1ccc(S(=O)(=O)Nc2nc3ccccc3nc2Nc2cccc(S(N)(=O)=O)c2)cc1 | i | i | i | i | i | nt | nt | nt | nt | nt | nt
CCN(CC)CCC#CC(O)(c1ccccc1)c1ccccc1 | i | i | i | -8.8* | i | nt | nt | nt | nt | 63%* | nt | TRPC4 spec 2=i;TRPC4 spec=6.4%*;HEK293 MPD ctr 2-1=-9.0%*;HEK293 MPD ctr-1=8.6%*
CCn1c(N2CCN(S(=O)(=O)c3ccc(Cl)cc3)CC2)nc2ccccc21 | i | i | i | i | i | nt | nt | nt | nt | nt | nt
O=C(COc1ccc2c3c(c(=O)oc2c1)CCCC3)NC(Cc1ccc(Cl)cc1)C(=O)O (stereo not drawn) | i | i | i | -7* | i | nt | nt | nt | nt | i | i | TRPC4 spec 2=i;TRPC4 spec=4.7%*;HEK293 MPD ctr 2-1=i;HEK293 MPD ctr-1=2.1%*
CN(C)CCN(C(=O)c1ccc2c(c1)OCCO2)c1nc2c(Cl)cccc2s1 | i | i | i | -7.2* | i | nt | nt | nt | nt | 98%* | i | TRPC4 spec 2=26%*;TRPC4 spec=-22%*;HEK293 MPD ctr 2-1=i;HEK293 MPD ctr-1=-288%*
COC(=O)CSc1[nH]c2ccc(F)cc2c1[N+](=O)[O-] | i | i | i | i | i | nt | nt | nt | nt | nt | nt
COc1ccccc1Nc1nc(N)nc(CSC(=S)N2CCC(C)CC2)n1 | i | i | i | -5.5* | i | i | i | i | i | 78%* | nt
Oc1cccc(C2c3[nH]c4ccccc4c3CCN2Cc2ccoc2)c1 (stereo not drawn) | i | i | i | i | i | nt | nt | nt | nt | nt | nt
COC(=O)/C=C1/SC(=NC(=O)c2ccc(Cl)cc2)NC1=O | i | i | 14* | i | i | 134%* | i | 20%* | i | i | 56%*
